Measured values as given in ChEMBL document CHEMBL1152483, “To determine the cytotoxicity of chlorambucil and one of its nitro-derivatives, conjugated to prasterone and pregnenolone, towards eight human cancer cell-lines” (Eur J Med Chem, 2009).
Calls of active or inactive are those of the source. The rule behind the calls is not given here.

Tests used:
NCI-H460 [1] = test: Cytotoxicity against human H460 cells after 5 days by MTT assay; type: functional, cell-based; conditions: NCI-H460, 120 h
In short: (§1)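 Cells are grown in RPMI with 2 mM L-glutamine and 10% FBS and seeded at 400–1000 per well. They get doubling dilutions of drug, each dose in triplicate, for five days at 37 °C, 5% CO2, humidified. MTT at 3 mg/ml is added for 3 h, and formazan is dissolved in DMSO and read at 540 nm minus 620 nm. % growth inhibition is taken against control wells and IC50 calculated.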

[2] = Alkylating activity in 0.2 M acetate buffer of pH 5.6 at 0.1 to 1 mM after 4 hrs by spectrophotometry relative to chlorambucil; type: physicochemical; conditions: pH 5.6, 4 h, 1000 µM
In short: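 Each compound at 0.1–1.0 mM in 50% (v/v) acetone/ethanol is added to 0.2 M acetate buffer pH 5.6 with 5% (w/v) p-nitrobenzyl pyridine in acetone and incubated 4 h at 37 °C. Colour is then developed with 25% (v/v) 3-amino-1-propanol in tert-butanol and absorbance read at 560 nm.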

[3] = Cytotoxicity against human OVCA3 cells after 5 days by MTT assay; type: functional, cell-based; conditions: OVCA3, 120 h; in short: as §1
Daoy [4] = test: Cytotoxicity against human DaOY cells after 5 days by MTT assay; type: functional, cell-based; conditions: 120 h; in short: as §1
[5] = Metabolic stability in human plasma assessed as rate of hydrolysis after 24 hrs; type: ADME, cell-free; conditions: read-out: Activity
In short: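 Ester stock is made in absolute ethanol and added to freshly prepared human plasma with PBS, then incubated at 37 °C. Samples are mixed with an equal volume of mobile phase, spun 20 min at 11,600 g, and the supernatant is diluted in mobile phase for RP-HPLC.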

MDA-MB-468 [6] = test: Cytotoxicity against human MDA-MB-468 cells […] after 5 days by MTT assay; type: functional, cell-based; conditions: MDA-MB-468, 120 h; in short: as §1
MCF7 [7] = test: Cytotoxicity against human MCF7 cells expressing estrogen and progesterone receptor after 5 days by MTT assay; type: functional, cell-based; conditions: MCF7, 120 h; in short: as §1
WiDr [8] = test: Cytotoxicity against human WiDr cells after 5 days by MTT assay; type: functional, cell-based; conditions: 120 h; in short: as §1
MDA-MB-468 [9] = test: Ratio of IC50 for […] human MDA-MB-468 cells transfected with NAD(P)H: quinone oxidoreductase NQO1 to IC50 for human MDA-MB-468 cells […]; type: functional
[10] = Chemical stability assessed as rate of hydrolysis after 2 hrs by HPLC analysis in presence of pig liver esterase; type: physicochemical; conditions: read-out: Activity
In short: (§2)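 Porcine liver esterase is preincubated about 15 min at 37 °C in phosphate buffer pH 7.4, then ester is added. Aliquots are taken at set times, quenched with an equal volume of acetonitrile, vortexed and spun 10 min at 11,600 g. Samples are run on RP-HPLC (C18, 2% acetic acid/acetonitrile pH 5.2, 1.2 ml/min, 254 nm). The zero reaction is ester in buffer alone for 15 min.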

A-375 [11] = test: Cytotoxicity against human A375 cells after 5 days by MTT assay; type: functional, cell-based; conditions: A-375, 120 h; in short: as §1
[12] = Chemical stability assessed as rate of hydrolysis after 24 hrs by HPLC analysis in presence of pig liver esterase; type: physicochemical; conditions: read-out: Activity; in short: as §2
MDA-MB-468 [13] = test: Cytotoxicity against human MDA-MB-468 cells transfected with NAD(P)H: quinone oxidoreductase NQO1 after 5 days by MTT assay; type: functional, cell-based; conditions: MDA-MB-468, 120 h; in short: as §1
[14] = Partition coefficient, log P after 1 hr by UV spectroscopy; type: physicochemical; conditions: octanol/water
In short: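 Compound is shaken in n-octanol/water for 1 h at 20 °C, then spun 10 min at 3600 g and the phases separated. Original and shaken solutions are diluted to 0.8 mg% and compared by UV spectroscopy at 200–400 nm. Log P is calculated by the Leo method.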

[15] = Chemical stability in phosphate buffer saline assessed as half life by HPLC analysis; type: physicochemical
In short: (§3)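 Esters are stored in phosphate buffered saline at 37 °C. Stability is followed over forty-five days by RP-HPLC (C18, acetic acid/acetonitrile pH 5.2, 1.2 ml/min, UV 254 nm), supported by infrared spectroscopy.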

WiDr [16] = test: Cytotoxicity against human WiDr cells at < 100 uM after 5 days by MTT assay; type: functional, cell-based; in short: as §1
NCI-H460 [17] = test: Cytotoxicity against human H460 cells at < 100 uM after 5 days by MTT assay; type: functional, cell-based; in short: as §1
OVCA3 = test: Cytotoxicity against human OVCA3 cells at < 100 uM after 5 days by MTT assay; type: functional, cell-based; in short: as §1
MDA-MB-468 [18] = test: Cytotoxicity against human MDA-MB-468 cells transfected with NAD(P)H: quinone oxidoreductase NQO1 at < 100 uM after 5 days by MTT assay; type: functional, cell-based; in short: as §1
Daoy [19] = test: Cytotoxicity against human DaOY cells at < 100 uM after 5 days by MTT assay; type: functional, cell-based; in short: as §1
MDA-MB-468 [20] = test: Cytotoxicity against human MDA-MB-468 cells […] at < 100 uM after 5 days by MTT assay; type: functional, cell-based; in short: as §1
MCF7 [21] = test: Cytotoxicity against human MCF7 cells expressing estrogen and progesterone receptor at < 100 uM after 5 days by MTT assay; type: functional, cell-based; in short: as §1
A-375 [22] = test: Cytotoxicity against human A375 cells at < 100 uM after 5 days by MTT assay; type: functional, cell-based; in short: as §1
[23] = Chemical stability in phosphate buffer saline at pH 7.4 assessed as compound degradation by HPLC analysis; type: physicochemical; conditions: read-out: Activity; in short: as §3
[24] = Metabolic stability in rat liver assessed as half life; type: ADME, tissue-based
[25] = Metabolic stability in rat blood assessed as half life; type: ADME, tissue-based

SMILES: C[C@]12CC[C@H](OC(=O)CCCc3ccc(N(CCCl)CCCl)cc3)CC1=CC[C@@H]1[C@@H]2CC[C@]2(C)C(=O)CC[C@@H]12
- IC50 (NCI-H460 [1]): 11.8 µM
- Activity [2]: 70%
- IC50 [3]: 82.5 µM
- IC50 (Daoy [4]): 19.6 µM
- metabolised at 24 h [5]: 51%
- IC50 (MDA-MB-468 [6]): 5.48 µM
- IC50 (MCF7 [7]): 72.5 µM
- IC50 (WiDr [8]): > 100 µM
- Ratio IC50 (MDA-MB-468 [9]): 1.5
- metabolised at 2 h [10]: 24%
- IC50 (A-375 [11]): 61.4 µM
- metabolised at 24 h [12]: 83%
- IC50 (MDA-MB-468 [13]): 11.8 µM
- logP at 1 h [14]: > 8

SMILES: CC(=O)[C@H]1CC[C@H]2[C@@H]3CC=C4C[C@@H](OC(=O)CCCc5ccc(N(CCCl)CCCl)cc5)CC[C@]4(C)[C@H]3CC[C@]12C
- IC50 (NCI-H460 [1]): 36.2 µM
- Activity [2]: 18%
- IC50 [3]: 88.8 µM
- IC50 (Daoy [4]): 41.9 µM
- metabolised at 24 h [5]: 37%
- IC50 (MDA-MB-468 [6]): 10.3 µM
- IC50 (MCF7 [7]): 90 µM
- IC50 (WiDr [8]): 86.3 µM
- Ratio IC50 (MDA-MB-468 [9]): 2
- metabolised at 2 h [10]: 24%
- IC50 (A-375 [11]): 74.2 µM
- metabolised at 24 h [12]: 83%
- IC50 (MDA-MB-468 [13]): 20.5 µM
- logP at 1 h [14]: > 8

SMILES: O=C(O)CCCc1ccc(N(CCCl)CCCl)cc1 [CHLORAMBUCIL]
- half-life [15]: 1 h
- IC50 (NCI-H460 [1]): 2.19 µM
- Activity [2]: > 100%
- IC50 [3]: 8.92 µM
- IC50 (Daoy [4]): 1.36 µM
- IC50 (MDA-MB-468 [6]): 0.65 µM
- IC50 (MCF7 [7]): 4.5 µM
- IC50 (WiDr [8]): 7.13 µM
- IC50 (A-375 [11]): 2.58 µM
- IC50 (MDA-MB-468 [13]): 0.79 µM
- logP at 1 h [14]: 3.8

SMILES: CC(=O)[C@H]1CC[C@H]2[C@@H]3CC=C4C[C@@H](O)CC[C@]4(C)[C@H]3CC[C@]12C
- Activity (WiDr [16]): inactive
- Activity (NCI-H460 [17]): inactive
- Activity (OVCA3): inactive
- Activity (MDA-MB-468 [18]): inactive
- Activity (Daoy [19]): inactive
- Activity (MDA-MB-468 [20]): inactive
- Activity (MCF7 [21]): inactive
- Activity (A-375 [22]): inactive

SMILES: C[C@]12CC[C@H](OC(=O)CCCc3ccc(N(CCCl)CCCl)c([N+](=O)[O-])c3)CC1=CC[C@@H]1[C@@H]2CC[C@]2(C)C(=O)CC[C@@H]12
- IC50 (NCI-H460 [1]): > 100 µM
- degraded [23]: 46%
- Activity [2]: 8%
- IC50 [3]: > 100 µM
- IC50 (Daoy [4]): > 100 µM
- metabolised at 24 h [5]: 51%
- IC50 (MDA-MB-468 [6]): 7.25 µM
- IC50 (MCF7 [7]): > 100 µM
- IC50 (WiDr [8]): > 100 µM
- Ratio IC50 (MDA-MB-468 [9]): 1.5
- metabolised at 2 h [10]: 24%
- IC50 (A-375 [11]): > 100 µM
- metabolised at 24 h [12]: 83%
- IC50 (MDA-MB-468 [13]): 10.6 µM
- logP at 1 h [14]: > 8

SMILES: C[C@]12CC[C@H](O)CC1=CC[C@@H]1[C@@H]2CC[C@]2(C)C(=O)CC[C@@H]12
- Activity (WiDr [16]): inactive
- Activity (NCI-H460 [17]): inactive
- Activity (OVCA3): inactive
- Activity (MDA-MB-468 [18]): inactive
- Activity (Daoy [19]): inactive
- Activity (MDA-MB-468 [20]): inactive
- Activity (MCF7 [21]): inactive
- Activity (A-375 [22]): inactive

SMILES: O=C(O)CCCc1ccc(N(CCCl)CCCl)c([N+](=O)[O-])c1
- IC50 (NCI-H460 [1]): 9.53 µM
- Activity [2]: 38%
- IC50 [3]: 15.6 µM
- IC50 (Daoy [4]): 5.3 µM
- IC50 (MDA-MB-468 [6]): 1.16 µM
- IC50 (MCF7 [7]): 23 µM
- IC50 (WiDr [8]): 13 µM
- IC50 (A-375 [11]): 9.46 µM
- IC50 (MDA-MB-468 [13]): 3.75 µM
- logP at 1 h [14]: 3.7

SMILES: CC(=O)[C@H]1CC[C@H]2[C@@H]3CC=C4C[C@@H](OC(=O)CCCc5ccc(N(CCCl)CCCl)c([N+](=O)[O-])c5)CC[C@]4(C)[C@H]3CC[C@]12C
- IC50 (NCI-H460 [1]): > 100 µM
- degraded [23]: 48%
- Activity [2]: 4%
- IC50 [3]: > 100 µM
- IC50 (Daoy [4]): > 100 µM
- metabolised at 24 h [5]: 37%
- IC50 (MDA-MB-468 [6]): 19.3 µM
- IC50 (MCF7 [7]): 68.3 µM
- IC50 (WiDr [8]): > 100 µM
- Ratio IC50 (MDA-MB-468 [9]): 2
- metabolised at 2 h [10]: 24%
- IC50 (A-375 [11]): > 100 µM
- metabolised at 24 h [12]: 83%
- IC50 (MDA-MB-468 [13]): 32.6 µM
- logP at 1 h [14]: > 8

SMILES: CC(C)(C)OC(=O)CCCc1ccc(N(CCCl)CCCl)cc1 [CHLORAMBUCIL TERTIARY BUTYL ESTER]
- half-life [24]: 2 h
- half-life [25]: 7 h
